In ChEMBL document CHEMBL2346629, “Discovery and characterization of novel allosteric FAK inhibitors” (Eur J Med Chem, 2013):

How the values were obtained:
[1] = target: Dual specificity tyrosine-phosphorylation-regulated kinase 3 (Homo sapiens) (UniProt O43781); test: Inhibition of DYRK3 (unknown origin) using [gamma-33P]ATP assessed as residual activity at 3 uM
In short: (§1)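 Reaction Biology HotSpot radiometric profiling panel of 288 kinases (261 wild-type, 27 mutant). Kinase activity was read out by incorporation of [γ-33P]ATP.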

[2] = tested on: Platelet-derived growth factor receptor alpha (Homo sapiens), P16234 [T674I]; test: Inhibition of PDGFRa T674I mutant (unknown origin) using [gamma-33P]ATP assessed as residual activity at 3 uM
[3] = target: Rho-associated protein kinase 1 (Homo sapiens) (UniProt Q13464); test: Inhibition of ROCK1 (unknown origin) using [gamma-33P]ATP assessed as residual activity at 3 uM
Rho-associated protein kinase 1 (Homo sapiens), sequence (Q13464 2-1354 limits assumed): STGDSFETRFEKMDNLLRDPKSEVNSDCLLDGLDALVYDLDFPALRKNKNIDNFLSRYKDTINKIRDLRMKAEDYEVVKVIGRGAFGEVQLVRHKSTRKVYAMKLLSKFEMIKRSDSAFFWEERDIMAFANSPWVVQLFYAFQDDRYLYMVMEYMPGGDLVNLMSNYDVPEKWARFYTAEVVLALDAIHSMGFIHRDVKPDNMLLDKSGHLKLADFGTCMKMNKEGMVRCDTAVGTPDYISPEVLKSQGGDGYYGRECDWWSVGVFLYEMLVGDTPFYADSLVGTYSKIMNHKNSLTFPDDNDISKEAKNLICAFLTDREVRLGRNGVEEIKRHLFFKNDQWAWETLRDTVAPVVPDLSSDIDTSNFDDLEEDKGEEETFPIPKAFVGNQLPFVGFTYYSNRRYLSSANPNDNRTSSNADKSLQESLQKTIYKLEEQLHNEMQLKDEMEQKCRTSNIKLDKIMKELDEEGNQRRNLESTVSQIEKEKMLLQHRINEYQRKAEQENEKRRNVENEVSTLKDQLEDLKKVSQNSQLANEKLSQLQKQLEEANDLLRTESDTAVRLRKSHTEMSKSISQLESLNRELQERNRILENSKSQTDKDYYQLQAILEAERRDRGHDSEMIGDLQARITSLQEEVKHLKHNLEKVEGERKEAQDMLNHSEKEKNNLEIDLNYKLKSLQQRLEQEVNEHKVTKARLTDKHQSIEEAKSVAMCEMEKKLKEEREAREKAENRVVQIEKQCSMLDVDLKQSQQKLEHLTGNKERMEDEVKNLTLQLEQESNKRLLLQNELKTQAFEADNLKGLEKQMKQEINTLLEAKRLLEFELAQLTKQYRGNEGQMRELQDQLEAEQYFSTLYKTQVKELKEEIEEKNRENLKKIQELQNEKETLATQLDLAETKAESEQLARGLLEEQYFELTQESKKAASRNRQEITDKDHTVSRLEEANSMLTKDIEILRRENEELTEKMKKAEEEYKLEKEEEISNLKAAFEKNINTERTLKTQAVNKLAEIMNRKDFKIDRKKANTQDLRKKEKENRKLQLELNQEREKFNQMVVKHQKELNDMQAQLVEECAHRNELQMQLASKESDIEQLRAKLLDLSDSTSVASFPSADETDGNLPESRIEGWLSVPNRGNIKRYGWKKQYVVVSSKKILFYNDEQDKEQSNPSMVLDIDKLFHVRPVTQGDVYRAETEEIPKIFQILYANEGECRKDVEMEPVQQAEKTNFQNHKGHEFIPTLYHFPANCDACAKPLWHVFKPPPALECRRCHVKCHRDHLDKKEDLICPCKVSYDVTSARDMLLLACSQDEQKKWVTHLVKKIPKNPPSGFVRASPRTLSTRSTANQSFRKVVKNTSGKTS

[4] = target: Tyrosine-protein kinase Mer (Homo sapiens) (UniProt Q12866); test: Inhibition of c-MER (unknown origin) using [gamma-33P]ATP assessed as residual activity at 3 uM
[5] = target: Glycogen synthase kinase-3 alpha (Homo sapiens) (UniProt P49840); test: Inhibition of GSK3a (unknown origin) using [gamma-33P]ATP assessed as residual activity at 3 uM
In short: (§2)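 Radiometric kinase profiling service covering 288 kinases (261 wild-type, 27 mutant). Inhibition was read as incorporation from [γ-³³P]ATP.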

[6] = tested on: Epidermal growth factor receptor (Homo sapiens), P00533 [L858R]; test: Inhibition of EGFR L858R mutant (unknown origin) using [gamma-33P]ATP assessed as residual activity at 3 uM; format: protein assay; in short: as §1
[7] = target: SRSF protein kinase 2 (Homo sapiens) (UniProt P78362); test: Inhibition of SRPK2 (unknown origin) using [gamma-33P]ATP assessed as residual activity at 3 uM
[8] = target: Tyrosine-protein kinase receptor TYRO3 (Homo sapiens) (UniProt Q06418); test: Inhibition of TYRO3 (unknown origin) using [gamma-33P]ATP assessed as residual activity at 3 uM
Tyrosine-protein kinase receptor TYRO3 (Homo sapiens), sequence (Q06418 whole entry): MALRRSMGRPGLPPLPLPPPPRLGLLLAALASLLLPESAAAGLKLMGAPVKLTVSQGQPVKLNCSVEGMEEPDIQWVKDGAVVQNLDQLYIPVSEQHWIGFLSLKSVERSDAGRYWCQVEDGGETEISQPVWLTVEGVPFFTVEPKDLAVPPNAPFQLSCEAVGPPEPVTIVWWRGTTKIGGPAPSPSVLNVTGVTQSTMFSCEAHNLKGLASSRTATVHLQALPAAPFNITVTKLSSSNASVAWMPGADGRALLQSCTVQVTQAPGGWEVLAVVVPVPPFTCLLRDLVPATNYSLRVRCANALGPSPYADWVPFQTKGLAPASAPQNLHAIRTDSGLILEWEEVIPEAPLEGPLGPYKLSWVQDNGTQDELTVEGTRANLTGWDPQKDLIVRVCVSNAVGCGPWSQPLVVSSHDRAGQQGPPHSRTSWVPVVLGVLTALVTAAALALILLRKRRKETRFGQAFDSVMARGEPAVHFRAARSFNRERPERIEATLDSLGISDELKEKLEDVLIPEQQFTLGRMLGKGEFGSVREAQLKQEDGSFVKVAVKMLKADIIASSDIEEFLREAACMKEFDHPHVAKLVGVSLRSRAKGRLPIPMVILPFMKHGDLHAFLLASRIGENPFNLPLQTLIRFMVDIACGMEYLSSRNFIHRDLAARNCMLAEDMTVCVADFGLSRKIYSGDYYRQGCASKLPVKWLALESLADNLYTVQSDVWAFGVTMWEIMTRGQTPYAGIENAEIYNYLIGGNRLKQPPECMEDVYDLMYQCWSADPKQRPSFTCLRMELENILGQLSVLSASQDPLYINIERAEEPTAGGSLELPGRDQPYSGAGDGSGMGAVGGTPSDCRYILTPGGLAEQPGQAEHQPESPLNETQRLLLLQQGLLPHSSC

[9] = target: Calcium/calmodulin-dependent protein kinase type II subunit gamma (Homo sapiens) (UniProt Q13555); test: Inhibition of CAMK2g (unknown origin) using [gamma-33P]ATP assessed as residual activity at 3 uM
In short: (§3)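 Radiometric profiling across 288 kinases (261 wild-type, 27 mutant), run as an outsourced service. Inhibition read out as [gamma-33P]ATP incorporation into substrate.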

[10] = tested on: Fibroblast growth factor receptor 1 (Homo sapiens), P11362 [V561M]; test: Inhibition of FGFR1 V561M mutant (unknown origin) using [gamma-33P]ATP assessed as residual activity at 3 uM; in short: as §1
[11] = target: Protein kinase C zeta type (Homo sapiens) (UniProt Q05513); test: Inhibition of PKCzeta (unknown origin) using [gamma-33P]ATP assessed as residual activity at 3 uM
[12] = target: Dual specificity protein kinase TTK (Homo sapiens) (UniProt P33981); test: Inhibition of TTK (unknown origin) using [gamma-33P]ATP assessed as residual activity at 3 uM
[13] = target: Tyrosine-protein kinase Fyn (Homo sapiens, UniProt P06241); test: Inhibition of FYN (unknown origin) using [gamma-33P]ATP assessed as residual activity at 3 uM
[14] = target: Proto-oncogene tyrosine-protein kinase ROS (Homo sapiens) (UniProt P08922); test: Inhibition of ROS (unknown origin) using [gamma-33P]ATP assessed as residual activity at 3 uM
[15] = target: Insulin receptor-related protein (Homo sapiens) (UniProt P14616); test: Inhibition of IRR (unknown origin) using [gamma-33P]ATP assessed as residual activity at 3 uM; in short: as §2
[16] = target: Rho-associated protein kinase 2 (Homo sapiens) (UniProt O75116); test: Inhibition of ROCK2 (unknown origin) using [gamma-33P]ATP assessed as residual activity at 3 uM
Rho-associated protein kinase 2 (Homo sapiens), sequence (O75116 whole entry, looked up): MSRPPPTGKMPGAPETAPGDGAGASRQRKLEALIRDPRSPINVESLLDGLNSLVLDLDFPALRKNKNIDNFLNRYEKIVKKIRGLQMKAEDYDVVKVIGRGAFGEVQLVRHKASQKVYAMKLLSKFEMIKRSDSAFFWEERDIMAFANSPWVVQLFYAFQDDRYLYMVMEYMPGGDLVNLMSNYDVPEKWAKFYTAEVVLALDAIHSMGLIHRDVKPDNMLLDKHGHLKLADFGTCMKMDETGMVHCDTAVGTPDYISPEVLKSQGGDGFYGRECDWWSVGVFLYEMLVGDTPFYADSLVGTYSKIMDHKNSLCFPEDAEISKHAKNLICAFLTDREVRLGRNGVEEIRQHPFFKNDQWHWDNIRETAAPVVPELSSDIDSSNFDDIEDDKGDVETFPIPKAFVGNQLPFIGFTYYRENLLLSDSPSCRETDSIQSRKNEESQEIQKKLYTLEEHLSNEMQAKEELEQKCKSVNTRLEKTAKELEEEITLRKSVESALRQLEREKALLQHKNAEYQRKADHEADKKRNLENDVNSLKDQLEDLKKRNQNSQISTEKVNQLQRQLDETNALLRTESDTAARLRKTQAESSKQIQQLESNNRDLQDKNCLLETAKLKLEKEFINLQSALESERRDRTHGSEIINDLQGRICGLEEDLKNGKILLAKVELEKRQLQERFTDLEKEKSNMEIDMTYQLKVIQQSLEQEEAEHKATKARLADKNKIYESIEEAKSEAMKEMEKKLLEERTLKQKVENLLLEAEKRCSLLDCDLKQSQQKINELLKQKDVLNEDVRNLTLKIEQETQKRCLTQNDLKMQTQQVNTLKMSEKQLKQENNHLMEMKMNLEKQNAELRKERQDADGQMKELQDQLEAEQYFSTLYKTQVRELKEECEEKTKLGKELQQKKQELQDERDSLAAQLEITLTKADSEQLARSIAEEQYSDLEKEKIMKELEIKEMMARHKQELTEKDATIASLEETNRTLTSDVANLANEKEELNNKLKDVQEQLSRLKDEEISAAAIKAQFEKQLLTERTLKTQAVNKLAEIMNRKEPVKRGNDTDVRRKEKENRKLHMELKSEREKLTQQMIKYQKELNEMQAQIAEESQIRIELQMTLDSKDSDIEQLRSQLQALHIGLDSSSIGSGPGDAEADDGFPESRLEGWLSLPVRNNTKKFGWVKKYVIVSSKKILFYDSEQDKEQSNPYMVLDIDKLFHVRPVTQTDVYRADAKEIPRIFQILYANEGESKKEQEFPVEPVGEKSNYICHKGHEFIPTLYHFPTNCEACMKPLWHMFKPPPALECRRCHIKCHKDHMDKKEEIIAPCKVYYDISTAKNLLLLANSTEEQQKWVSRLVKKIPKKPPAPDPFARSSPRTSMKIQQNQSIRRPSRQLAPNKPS

[17] = target: Serine/threonine-protein kinase pim-2 (Homo sapiens) (UniProt Q9P1W9); test: Inhibition of PIM2 (unknown origin) using [gamma-33P]ATP assessed as residual activity at 3 uM
[18] = target: Tyrosine-protein kinase Lyn (Homo sapiens) (UniProt P07948); test: Inhibition of LYN (unknown origin) using [gamma-33P]ATP assessed as residual activity at 3 uM; in short: as §2
Tyrosine-protein kinase Lyn (Homo sapiens), sequence (P07948 2-512 limits assumed): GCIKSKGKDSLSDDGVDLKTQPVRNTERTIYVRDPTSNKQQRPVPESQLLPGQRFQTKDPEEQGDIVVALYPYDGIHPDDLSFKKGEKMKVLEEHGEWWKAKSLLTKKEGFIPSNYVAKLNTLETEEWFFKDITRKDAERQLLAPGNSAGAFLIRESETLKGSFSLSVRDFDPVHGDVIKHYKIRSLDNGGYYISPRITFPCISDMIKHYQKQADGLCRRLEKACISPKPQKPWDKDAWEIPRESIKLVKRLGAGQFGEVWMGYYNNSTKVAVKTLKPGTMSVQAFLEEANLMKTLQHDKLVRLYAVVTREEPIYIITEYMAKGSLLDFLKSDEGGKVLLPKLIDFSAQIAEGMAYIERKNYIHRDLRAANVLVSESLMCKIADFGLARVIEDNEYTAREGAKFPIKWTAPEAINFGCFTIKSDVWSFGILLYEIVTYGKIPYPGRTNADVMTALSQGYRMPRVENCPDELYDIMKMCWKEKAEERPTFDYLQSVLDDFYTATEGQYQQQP

[19] = target: Ephrin type-A receptor 7 (Homo sapiens) (UniProt Q15375); test: Inhibition of EPHA7 (unknown origin) using [gamma-33P]ATP assessed as residual activity at 3 uM; in short: as §1
[20] = target: Tyrosine-protein kinase Fgr (Homo sapiens, UniProt P09769); test: Inhibition of FGR (unknown origin) using [gamma-33P]ATP assessed as residual activity at 3 uM
[21] = target: Protein kinase C iota type (Homo sapiens) (UniProt P41743); test: Inhibition of PKCiota (unknown origin) using [gamma-33P]ATP assessed as residual activity at 3 uM
[22] = target: Ephrin type-B receptor 4 (Homo sapiens) (UniProt P54760); test: Inhibition of EPHB4 (unknown origin) using [gamma-33P]ATP assessed as residual activity at 3 uM; in short: as §1
[23] = target: Calcium/calmodulin-dependent protein kinase type II subunit alpha (Homo sapiens) (UniProt Q9UQM7); test: Inhibition of CAMK2a (unknown origin) using [gamma-33P]ATP assessed as residual activity at 3 uM; in short: as §3
[24] = target: Tyrosine-protein kinase Lyn (Homo sapiens) (UniProt P07948); test: Inhibition of LYN-B (unknown origin) using [gamma-33P]ATP assessed as residual activity at 3 uM; in short: as §2
[25] = target: cGMP-dependent protein kinase 1 (Homo sapiens) (UniProt Q13976); test: Inhibition of PKG1b (unknown origin) using [gamma-33P]ATP assessed as residual activity at 3 uM
cGMP-dependent protein kinase 1 (Homo sapiens), sequence (Q13976 whole entry): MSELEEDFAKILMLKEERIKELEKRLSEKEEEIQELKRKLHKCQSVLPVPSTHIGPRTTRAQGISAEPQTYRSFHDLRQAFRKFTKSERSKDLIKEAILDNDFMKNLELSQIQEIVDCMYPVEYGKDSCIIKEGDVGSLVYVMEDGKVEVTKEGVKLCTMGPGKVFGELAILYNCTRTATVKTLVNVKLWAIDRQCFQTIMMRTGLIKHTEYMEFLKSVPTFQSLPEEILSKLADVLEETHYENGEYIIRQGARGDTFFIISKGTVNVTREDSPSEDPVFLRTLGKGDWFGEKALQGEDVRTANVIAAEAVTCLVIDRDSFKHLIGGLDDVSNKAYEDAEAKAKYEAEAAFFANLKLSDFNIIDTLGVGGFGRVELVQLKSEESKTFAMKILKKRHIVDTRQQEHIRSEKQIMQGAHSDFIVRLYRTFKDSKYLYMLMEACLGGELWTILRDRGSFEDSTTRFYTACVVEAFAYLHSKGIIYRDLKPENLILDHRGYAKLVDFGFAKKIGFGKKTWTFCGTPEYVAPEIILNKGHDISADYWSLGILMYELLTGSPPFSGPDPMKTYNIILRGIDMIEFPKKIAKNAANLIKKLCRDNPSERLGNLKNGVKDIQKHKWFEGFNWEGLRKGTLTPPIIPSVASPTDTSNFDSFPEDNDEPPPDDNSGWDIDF

[26] = target: Serine/threonine-protein kinase D2 (Homo sapiens) (UniProt Q9BZL6); test: Inhibition of PKD2 (unknown origin) using [gamma-33P]ATP assessed as residual activity at 3 uM
[27] = target: cGMP-dependent protein kinase 1 (Homo sapiens) (UniProt Q13976); test: Inhibition of PKG1a (unknown origin) using [gamma-33P]ATP assessed as residual activity at 3 uM
[28] = target: Serine/threonine-protein kinase PLK3 (Homo sapiens) (UniProt Q9H4B4); test: Inhibition of PLK3 (unknown origin) using [gamma-33P]ATP assessed as residual activity at 3 uM
[29] = target: Protein kinase C alpha type (Homo sapiens) (UniProt P17252); test: Inhibition of PKCa (unknown origin) using [gamma-33P]ATP assessed as residual activity at 3 uM
[30] = target: Mitogen-activated protein kinase 12 (Homo sapiens) (UniProt P53778); test: Inhibition of P38g (unknown origin) using [gamma-33P]ATP assessed as residual activity at 3 uM
[31] = target: Mitogen-activated protein kinase 9 (Homo sapiens) (UniProt P45984); test: Inhibition of JNK2a2 (unknown origin) using [gamma-33P]ATP assessed as residual activity at 3 uM; in short: as §2
[32] = tested on: Mast/stem cell growth factor receptor Kit (Homo sapiens), P10721 [V560G]; test: Inhibition of c-Kit V560G mutant (unknown origin) using [gamma-33P]ATP assessed as residual activity at 3 uM
[33] = target: Platelet-derived growth factor receptor alpha (Homo sapiens) (UniProt P16234); test: Inhibition of PDGFRa (unknown origin) using [gamma-33P]ATP assessed as residual activity at 3 uM

Work on `CCc1ccc(-c2ccc3c(c2)-c2[nH]ncc2S(=O)(=O)N3C)cc1` yielded an Activity [1] of 100%, an Activity [2] of 91% and an Activity [3] of 94%. For the same molecule, the Activity [4] was 86%, the Activity [5] was 81% and the Activity [6] was 95%. It also gave an Activity [7] of 102%, an Activity [8] of 94% and an Activity [9] of 94%. For the same molecule, the Activity [10] was 98%, the Activity [11] was 98% and the Activity [12] was 74%. The Activity [13] was 39%, the Activity [14] was 95% and the Activity [15] was 100%. It also gave an Activity [16] of 94%, an Activity [17] of 101% and an Activity [18] of 78%. It also gave an Activity [19] of 93%, an Activity [20] of 47% and an Activity [21] of 95%. For the same molecule, the Activity [22] was 78%, the Activity [23] was 96% and the Activity [24] was 78%. It also gave an Activity [25] of 102%, an Activity [26] of 98% and an Activity [27] of 95%. For the same molecule, the Activity [28] was 105%, the Activity [29] was 86% and the Activity [30] was 101%. The Activity [31] was 98%, the Activity [32] was 72% and the Activity [33] was 87%.
